Data from ChEMBL document CHEMBL4371097, “Antibacterial Aromatic Polyketides Incorporating the Unusual Amino Acid Enduracididine” (J Nat Prod, 2019).
Values after ≈ are worked out from the molar mass of the structure shown. Active and inactive are the calls of the source. The calls are words filed in the database; no cut-off is given here.

Assays:
Staphylococcus aureus [1] = assay: Antibacterial activity against methicillin-resistant Staphylococcus aureus isolate 3864 after 16 hrs by agar diffusion method; assay type: functional
Staphylococcus aureus [2] = assay: Antibacterial activity against multidrug-resistant Staphylococcus aureus isolate 3797 after 16 hrs by agar diffusion method; assay type: functional
[3] = test system: Staphylococcus haemolyticus; assay: Antibacterial activity against Staphylococcus haemolyticus isolate 1730 after 16 hrs by agar diffusion method; assay type: functional
[4] = test system: Staphylococcus haemolyticus; assay: Antibacterial activity against multidrug-resistant Staphylococcus haemolyticus isolate 1729 after 16 hrs by agar diffusion method; assay type: functional
[5] = test system: Staphylococcus intermedius; assay: Antibacterial activity against Staphylococcus intermedius ATCC 29663 after 16 hrs by agar diffusion method; assay type: functional
Streptococcus pyogenes = assay: Antibacterial activity against Streptococcus pyogenes isolate 49 after 16 hrs by agar diffusion method; assay type: functional
Streptococcus pneumoniae [6] = assay: Antibacterial activity against Streptococcus pneumoniae ATCC BAA1407 after 16 hrs by agar diffusion method; assay type: functional
Streptococcus pneumoniae [7] = assay: Antibacterial activity against Streptococcus pneumoniae isolate 44 after 16 hrs by agar diffusion method; assay type: functional
Enterococcus faecium [8] = assay: Antibacterial activity against Enterococcus faecium isolate 568 after 16 hrs by agar diffusion method; assay type: functional
Enterococcus faecium [9] = assay: Antibacterial activity against Vancomycin A-inducible resistant Enterococcus faecium isolate 569 after 16 hrs by agar diffusion method; assay type: functional
Cutibacterium acnes = assay: Antibacterial activity against Propionibacterium acnes ATCC 25746 after 16 hrs by agar diffusion method; assay type: functional
Clostridioides difficile = assay: Antibacterial activity against Clostridium difficile ATCC 17858 after 16 hrs by agar diffusion method; assay type: functional
[10] = test system: Mycolicibacterium smegmatis; assay: Antibacterial activity against Mycobacterium smegmatis after 16 hrs by agar diffusion method; assay type: functional, organism-based
Candida albicans = assay: Antifungal activity against Candida albicans after 16 hrs by agar diffusion method; assay type: functional, organism-based
Staphylococcus aureus [11] = assay: Bactericidal activity against Staphylococcus aureus ATCC 6538P at 8 times MIC up to 2 to 4 hrs by time kill assay relative to control; assay type: functional
Staphylococcus aureus [12] = assay: Bactericidal activity against Staphylococcus aureus isolate 3797 at 8 times MIC up to 2 to 4 hrs by time kill assay relative to control; assay type: functional
Staphylococcus aureus [13] = assay: Bactericidal activity against Staphylococcus aureus ATCC 6538P up to 8 times MIC up to 24 hrs by time kill assay; assay type: functional, organism-based
Staphylococcus aureus [14] = assay: Bactericidal activity against Staphylococcus aureus isolate 3797 up to 8 times MIC up to 24 hrs by time kill assay; assay type: functional, organism-based
[15] = Growth inhibition of human PANC1 cells at 90 uM after 48 hrs by MTT assay relative to control; assay type: cell-based; settings: PANC-1 cells, read-out: GI
HEK293 = assay: Growth inhibition of HEK293 cells after 48 hrs by MTT assay; assay type: cell-based; settings: Homo sapiens, HEK293, 48 h
Bacillus subtilis = assay: Inhibition of cell wall synthesis in Bacillus subtilis BAU102 assessed as induction of beta-galactosidase activity preincubated for 120 mins followed by beta-galactosidase chromogenic substrate addition; assay type: functional, organism-based
Staphylococcus aureus [16] = assay: Inhibition of DNA synthesis in Staphylococcus aureus isolate 12ST assessed as reduction in 5-[3H]thymidine incorporation preincubated for 5 mins followed by 5-[3H]thymidine addition and measured after 5 mins by liquid scintillation counting method; assay type: functional, organism-based
In short: (§1)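 S. aureus 12ST was grown overnight in 0.2× LB, diluted 200-fold, and grown at 37 °C to OD600 0.2–0.25. Aliquots were exposed to compound for 5 min at 37 °C (0.5% DMSO maximum final). Label was then added ([6-3H]thymidine 0.15 μCi/sample; D-[6-3H]glucosamine 0.4 μCi/sample) for 5 min at 37 °C. Samples were precipitated with ice-cold 5% TCA for ≥30 min, filtered, washed, and scintillation counted.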

Staphylococcus aureus [17] = assay: Inhibition of cell wall synthesis in Staphylococcus aureus isolate 12ST assessed as reduction in [3H]glucosamine hydrochloride incorporation preincubated for 5 mins followed by [3H]glucosamine hydrochloride addition and measured after 5 mins by liquid scintillation counting method; assay type: functional, organism-based; in short: as §1
Staphylococcus aureus [18] = assay: Inhibition of RNA synthesis in Staphylococcus aureus isolate 12ST assessed as reduction in [3H]uridine incorporation up to 60 ug/ml preincubated for 5 mins followed by [3H]uridine addition and measured after 5 mins by liquid scintillation counting method; assay type: functional, organism-based
In short: (§2)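 S. aureus 12ST was grown overnight in 0.2× LB, diluted 200-fold and grown at 37 °C to OD600 0.2–0.25. 80 µL aliquots got medium or compound (added at 10× final) for 5 min at 37 °C. [5,6-3H]uridine 0.15 µCi or L-[5-3H]tryptophan 0.25 µCi was added for 5 min more. Samples were precipitated in ice-cold 5% TCA, filtered and scintillation-counted. DMSO ≤0.5% final.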

Staphylococcus aureus [19] = assay: Stimulation of protein synthesis in Staphylococcus aureus isolate 12ST assessed as increase in L-[3H]tryptophan incorporation preincubated for 5 mins followed by L-[3H]tryptophan addition and measured after 5 mins by liquid scintillation counting method; assay type: functional, organism-based; in short: as §2
Staphylococcus aureus [20] = assay: microbe, parasite or virus in culture; settings: ATCC 6538P, 16 h
Staphylococcus aureus [21] = assay: microbe, parasite or virus in culture; settings: ATCC 29213, 16 h

Q: Which results are given for `COc1c(OC)c2c(=O)c3cc(C)n(C(CC4CN(C)C(=N)N4)C(=O)O)c(=O)c3c(=O)c2c2cc3c(=O)c4cc(O)cc(O)c4c(=O)c3c(OC)c12` (stereo unspecified)?
A: MIC (Staphylococcus aureus [1]; isolate 3864, 16 h): 0.03 µg/mL (≈ 0.0422 µM); MIC (Staphylococcus aureus [2]; isolate 3797, 16 h): 0.03 µg/mL (≈ 0.0422 µM); MIC ([3]; isolate 1730, 16 h): 0.03 µg/mL (≈ 0.0422 µM); MIC ([4]; isolate 1729, 16 h): 0.015 µg/mL (≈ 0.0211 µM); MIC ([5]; NCTC 11048, 16 h): 0.007 µg/mL (≈ 0.00985 µM); MIC (Streptococcus pyogenes; isolate 49, 16 h): 0.5 µg/mL (≈ 0.704 µM); MIC (Streptococcus pneumoniae [6]; ATCC BAA1407, 16 h): 0.25 µg/mL (≈ 0.352 µM); MIC (Streptococcus pneumoniae [7]; isolate 44, 16 h): 0.25 µg/mL (≈ 0.352 µM); MIC (Enterococcus faecium [8]; isolate 568, 16 h): 4 µg/mL (≈ 5.63 µM); MIC (Enterococcus faecium [9]; isolate 569, 16 h): 2 µg/mL (≈ 2.81 µM); MIC (Cutibacterium acnes; ATCC 25746, 16 h): 0.25 µg/mL (≈ 0.352 µM); MIC (Clostridioides difficile; ATCC 17858, 16 h): 2 µg/mL (≈ 2.81 µM); Activity [10]: inactive; Activity (Candida albicans): inactive; Activity (Staphylococcus aureus [11]): >99.9%; Activity (Staphylococcus aureus [12]): >99.9%; Activity (Staphylococcus aureus [13]): inactive; Activity (Staphylococcus aureus [14]): inactive; inhibition at 48 h, 90 µM [15]: 20%; IC50 (HEK293): 55 µM; inhibition (Bacillus subtilis): Active; IC50 (Staphylococcus aureus [16]): 2 µg/mL (≈ 2.81 µM); inhibition (Staphylococcus aureus [16]): Dose-dependent effect; IC50 (Staphylococcus aureus [17]): 5 µg/mL (≈ 7.04 µM); inhibition (Staphylococcus aureus [17]): Dose-dependent effect; inhibition (Staphylococcus aureus [18]): inactive; Activity (Staphylococcus aureus [19]): Active; MIC (Staphylococcus aureus [20]): 0.004 µg/mL (≈ 0.00563 µM); MIC (Staphylococcus aureus [21]): 0.0005 µg/mL (≈ 0.000704 µM)

Q: Which results are given for GENTAMICIN?
A: MIC (Staphylococcus aureus [1]): > 128 µg/mL; MIC (Staphylococcus aureus [2]): 64 µg/mL; MIC [3]: > 128 µg/mL; MIC [4]: > 128 µg/mL; MIC ([5]; NCTC 11048): < 0.125 µg/mL; MIC (Streptococcus pyogenes): 16 µg/mL; MIC (Streptococcus pneumoniae [6]): 64 µg/mL; MIC (Streptococcus pneumoniae [7]): 8 µg/mL; MIC (Enterococcus faecium [8]): 32 µg/mL; MIC (Enterococcus faecium [9]): 16 µg/mL; MIC (Cutibacterium acnes): 2 µg/mL; MIC (Clostridioides difficile): 128 µg/mL

Q: For `CN[C@H](CC(C)C)C(=O)N[C@H]1C(=O)N[C@@H](CC(N)=O)C(=O)N[C@H]2C(=O)N[C@H]3C(=O)N[C@H](C(=O)N[C@H](C(=O)O)c4cc(O)cc(O)c4-c4cc3ccc4O)[C@H](O)c3ccc(c(Cl)c3)Oc3cc2cc(c3O[C@@H]2O[C@H](CO)[C@@H](O)[C@H](O)[C@H]2O[C@H]2C[C@](C)(N)[C@H](O)[C@H](C)O2)Oc2ccc(cc2Cl)[C@H]1O` [VANCOMYCIN], which MIC (Staphylococcus aureus [2]; isolate 3797, 16 h) is on record?
A: The MIC was 8 µg/mL (≈ 5.52 µM).

Q: And the MIC ([3]; isolate 1730, 16 h)?
A: The MIC was 2 µg/mL (≈ 1.38 µM).

Q: And the MIC ([4]; isolate 1729, 16 h)?
A: The MIC was 2 µg/mL (≈ 1.38 µM).

Q: What about the MIC ([5]; NCTC 11048, 16 h) of the same compound?
A: Its MIC is 1 µg/mL (≈ 0.69 µM).

Q: And the MIC (Streptococcus pyogenes; isolate 49, 16 h)?
A: The MIC was 0.25 µg/mL (≈ 0.173 µM).

Q: And the MIC (Streptococcus pneumoniae [6]; ATCC BAA1407, 16 h)?
A: Its MIC is 0.5 µg/mL (≈ 0.345 µM).

Q: And the MIC (Streptococcus pneumoniae [7]; isolate 44, 16 h)?
A: Its MIC is 0.125 µg/mL (≈ 0.0863 µM).

Q: And the MIC (Enterococcus faecium [9]; isolate 569, 16 h)?
A: The MIC was greater than 128 µg/mL.

Q: And the MIC (Cutibacterium acnes; ATCC 25746, 16 h)?
A: The MIC was 0.25 µg/mL (≈ 0.173 µM).

Q: What about the MIC (Clostridioides difficile; ATCC 17858, 16 h) of the same compound?
A: The MIC was 0.5 µg/mL (≈ 0.345 µM).
